Results on 13 compounds are retold here after ChEMBL document CHEMBL1131259, “Synthesis and evaluation of diphenyl phosphonate esters as inhibitors of the trypsin-like granzymes A and K and mast cell tryptase” (J Med Chem, 1998).

Broadly, the inhibition is the percentage by which the read-out fell short of the control. A low value points to a weak effect.

Calls of active or inactive are those of the source. The calls are words filed in the database; no cut-off is given here.

Assay [1] deals with T1, Granzyme A (Homo sapiens) (UniProt P12544).
T1 sequence (whole entry): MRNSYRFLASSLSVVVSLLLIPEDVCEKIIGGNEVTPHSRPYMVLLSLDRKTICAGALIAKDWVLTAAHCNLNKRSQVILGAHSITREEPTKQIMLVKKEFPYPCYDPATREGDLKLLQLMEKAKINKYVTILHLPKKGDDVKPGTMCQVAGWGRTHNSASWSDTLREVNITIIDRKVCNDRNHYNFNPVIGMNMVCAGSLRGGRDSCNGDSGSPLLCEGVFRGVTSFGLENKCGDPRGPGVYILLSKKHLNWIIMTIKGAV
Put plainly: Inhibition of human granzyme A. The method in brief: (§1)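 Recombinant human and rat granzyme A, incubated with inhibitor (1.0–450 μM) at 25 °C in 0.1 M Hepes, 0.01 M CaCl2, pH 7.5 (7.6% DMSO). Timed aliquots were read for residual activity on Cbz-Arg-SBzl with DTNB at 405 nm. k_obs came from ln vt/vo vs time over 5–10 points and 2–3 half-lives, two k_obs per inhibitor. DMSO controls were run.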

For assay [2], the target named is T2, Tryptase (Homo sapiens) (UniProt Q9BZJ3+Q15661+Q9NRR2). The assay is described as follows: Compound was evaluated to inhibit mast cell tryptase. Format: protein assay. Conditions: concentration not given here. An outline of the steps: (§2)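 Human lung mast cell tryptase, high-molecular-weight form, heparin-free, active sites titrated with MUGB. Incubated with inhibitor at 25 °C in 0.1 M Hepes, 10% glycerol, 10 mM heparin, pH 7.5 (7.1% DMSO). […] DMSO controls were run.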

For assay [3], the target named is T3, Granzyme K (Rattus norvegicus) (UniProt P49864).
T3 sequence (whole entry): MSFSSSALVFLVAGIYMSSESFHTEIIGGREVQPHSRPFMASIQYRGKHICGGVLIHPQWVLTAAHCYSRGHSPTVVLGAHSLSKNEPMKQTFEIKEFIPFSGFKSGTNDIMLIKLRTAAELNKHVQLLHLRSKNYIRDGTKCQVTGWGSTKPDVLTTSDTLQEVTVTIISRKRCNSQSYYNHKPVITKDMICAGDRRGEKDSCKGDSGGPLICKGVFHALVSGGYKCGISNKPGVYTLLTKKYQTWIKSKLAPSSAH
Put plainly: Compound was evaluated to inhibit rat granzyme K; No inhibition. An outline of the steps:
(§3)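 Native rat granzyme K, purified by size-exclusion in 1 M NaCl then MonoS cation exchange. Incubated with inhibitor (1.0–450 μM) at 25 °C in 0.1 M Hepes, 0.01 M CaCl2, pH 7.5 (7.1% DMSO). Timed aliquots were read for residual activity on Cbz-Arg-SBzl with DTNB at 405 nm. k_obs came from ln vt/vo vs time, one or two per inhibitor. For no-inhibition lines, none was seen after 25 min.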

Assay [4] has as its target T4, Serine protease 1 (Bos taurus) (UniProt P00760).
T4 sequence (whole entry): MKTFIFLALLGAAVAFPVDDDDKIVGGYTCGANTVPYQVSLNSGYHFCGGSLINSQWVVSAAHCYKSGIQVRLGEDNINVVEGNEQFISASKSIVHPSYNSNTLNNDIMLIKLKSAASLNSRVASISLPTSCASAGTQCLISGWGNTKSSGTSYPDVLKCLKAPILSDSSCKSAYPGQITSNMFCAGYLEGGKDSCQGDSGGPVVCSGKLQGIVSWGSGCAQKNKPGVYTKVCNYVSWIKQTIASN
The assay is described as follows: Inhibition of bovine trypsin. An outline of the steps: (§4)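 Irreversible inhibition assayed by incubation at 25 °C in 0.1 M Hepes, 0.01 M CaCl2, pH 7.5 (2% DMSO), inhibitor 1.0–450 μM. Timed aliquots were read for residual activity on Cbz-Arg-SBzl with DTNB at 410 nm. Pseudo-first-order k_obs came from ln vt/vo vs time, using 5–10 points over 2–3 half-lives, three k_obs per inhibitor. DMSO-only controls were run. For no-inhibition lines, none was seen after 25 min.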

In assay [5] the target is T4, Serine protease 1 (Bos taurus). Put plainly: Compound was evaluated to inhibit bovine trypsin; No inhibition. The method in brief: as §4
Assay [6] deals with T2, Tryptase (Homo sapiens). The assay is described as follows: Compound was evaluated to inhibit mast cell tryptase; No inhibition. Format: protein assay. The method in brief: as §2
Assay [7] has as its target T5, Granzyme A (Rattus norvegicus) (UniProt Q8CJF4).
T5 sequence (whole entry): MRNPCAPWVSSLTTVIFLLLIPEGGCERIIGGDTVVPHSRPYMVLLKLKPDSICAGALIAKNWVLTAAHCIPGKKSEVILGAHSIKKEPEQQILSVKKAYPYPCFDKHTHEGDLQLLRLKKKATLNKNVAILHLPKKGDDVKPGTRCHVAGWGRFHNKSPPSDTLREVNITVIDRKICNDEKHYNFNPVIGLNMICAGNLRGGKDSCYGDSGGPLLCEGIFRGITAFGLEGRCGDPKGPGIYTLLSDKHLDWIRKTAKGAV
The assay is described as follows: Inhibition of rat granzyme A. An outline of the steps: as §1

The target in assay [8] is T2, Tryptase (Homo sapiens). The assay is described as follows: Inhibition of mast cell tryptase. Format: protein assay. An outline of the steps:
as §2

For assay [9], the target named is T3, Granzyme K (Rattus norvegicus). The assay is described as follows: Inhibition of rat granzyme K. The method in brief: as §3
Assay [10] has the same target. The assay is described as follows: Compound was evaluated to inhibit rat granzyme K;No inhibition. The method in brief:
as §3

In turn, `N=C(N)c1ccc(C(NC(=O)[C@@H]2CCCN2C(=O)c2cccc(Oc3ccccc3)c2)P(=O)(Oc2ccccc2)Oc2ccccc2)cc1` (some centres undefined) showed a kobs/[I] (second-order inactivation rate constant) in assay [1] of 330 M⁻¹ s⁻¹. Further, in assay [2], the inhibition turned out to be 7%. In addition, in assay [3], the “K obs / 1” value was “inactive”. The same compound came in with a K obs / 1 in assay [4] of 4080 M⁻¹ s⁻¹.
As to `NCCCC(NC(=O)OCc1ccccc1)P(=O)(Oc1ccccc1)Oc1ccccc1` (centres undefined), in assay [1], the kobs/[I] (second-order inactivation rate constant) is 0.6 M⁻¹ s⁻¹. The “K obs / 1” value in [5], in assay [6] and in assay [3] was “inactive” each time.
As to `NC(N)c1ccc(C(NS(=O)(=O)c2cccc3ccccc23)P(=O)(Oc2ccccc2)Oc2ccccc2)cc1` (centres undefined), the kobs/[I] (second-order inactivation rate constant) in [1] came out at 330 M⁻¹ s⁻¹. Also, the values for the K obs / 1 in assay [7] and in assay [4] were 30 M⁻¹ s⁻¹ and 170 M⁻¹ s⁻¹, respectively. This compound also gave a kobs/[I] (second-order inhibition rate constant) in assay [8] of 10 M⁻¹ s⁻¹. Moreover, in assay [3], the “K obs / 1” value was “inactive”.
With `NC(N)c1ccc(C(NC(=O)c2cccc(Oc3ccccc3)c2)P(=O)(Oc2ccccc2)Oc2ccccc2)cc1` (centres undefined), the figures for the kobs/[I] (second-order inactivation rate constant) in [1] and in assay [9] were 340 M⁻¹ s⁻¹ and 1 M⁻¹ s⁻¹, respectively. In addition, the K obs / 1 is 470 M⁻¹ s⁻¹ in [7] and 50 M⁻¹ s⁻¹ in assay [4]. Also, the “K obs / 1” value in assay [6] was “inactive”.
Compound `CC(C)C[C@H](NC(=O)OCc1ccccc1)C(=O)NC(c1ccc(C(=N)N)cc1)P(=O)(Oc1ccccc1)Oc1ccccc1` (some centres undefined) registered a kobs/[I] (second-order inactivation rate constant) in assay [1] of 6.3 M⁻¹ s⁻¹. The kobs/[I] (second-order inhibition rate constant) in assay [8] came out at 0.3 M⁻¹ s⁻¹. Moreover, the “K obs / 1” value in assay [10] is “inactive”. Besides, the K obs / 1 in assay [4] is 50 M⁻¹ s⁻¹.
For the compound `N=C(N)c1ccc(C(NC(=O)[C@H](Cc2ccccc2)NC(=O)OCc2ccccc2)P(=O)(Oc2ccccc2)Oc2ccccc2)cc1` (some centres undefined), the kobs/[I] (second-order inactivation rate constant) in assay [1] came out at 14 M⁻¹ s⁻¹; in assay [9], 13 M⁻¹ s⁻¹. Besides, the K obs / 1 in assay [7] stood at 8 M⁻¹ s⁻¹; in assay [4], 17 M⁻¹ s⁻¹. The inhibition in [2] worked out at 5%.
As for `C[C@H](NC(=O)[C@@H](CC(=O)OC(C)(C)C)NC(=O)OCc1ccccc1)C(=O)NC(c1ccc(C(=N)N)cc1)P(=O)(Oc1ccccc1)Oc1ccccc1` (some centres undefined), in assay [1], the kobs/[I] (second-order inactivation rate constant) came out at 280 M⁻¹ s⁻¹. The compound further had a kobs/[I] (second-order inhibition rate constant) in assay [8] of 3 M⁻¹ s⁻¹. Also, the “K obs / 1” value in [3] is “inactive”. The same compound had a K obs / 1 in [4] of 2000 M⁻¹ s⁻¹.
As for `N=C(N)c1ccc(C(NC(=O)/C=C/c2cccnc2)P(=O)(Oc2ccccc2)Oc2ccccc2)cc1` (centres undefined), the kobs/[I] (second-order inactivation rate constant) in assay [1] is 5 M⁻¹ s⁻¹; in assay [9], 3 M⁻¹ s⁻¹. Also, the “K obs / 1” value in assay [5] and in assay [6] was “inactive” each time. In assay [7], this compound came in with a K obs / 1 of 1 M⁻¹ s⁻¹.
The compound `C[C@H](NC(=O)[C@@H](CCCCN)NC(=O)OCc1ccccc1)C(=O)NC(c1ccc(C(N)N)cc1)P(=O)(Oc1ccccc1)Oc1ccccc1` (some centres undefined) came in with a kobs/[I] (second-order inactivation rate constant) in assay [1] of 90 M⁻¹ s⁻¹. The kobs/[I] (second-order inhibition rate constant) in assay [8] worked out at 2 M⁻¹ s⁻¹. The “K obs / 1” value in assay [3] was “inactive”. The compound further gave a K obs / 1 in assay [4] of 3140 M⁻¹ s⁻¹.
The matching figures for `C[C@H](NC(=O)[C@@H](CCCCNC(=O)OC(C)(C)C)NC(=O)OCc1ccccc1)C(=O)NC(c1ccc(C(N)N)cc1)P(=O)(Oc1ccccc1)Oc1ccccc1` (some centres undefined): 110 M⁻¹ s⁻¹, 8.5 M⁻¹ s⁻¹, “inactive” and 3100 M⁻¹ s⁻¹.
Turning to `NC(N)c1ccc(C(NC(=O)OCc2cccc3ccccc23)P(=O)(Oc2ccccc2)Oc2ccccc2)cc1` (centres undefined), the kobs/[I] (second-order inactivation rate constant) in [1] worked out at 160 M⁻¹ s⁻¹; in assay [9] it was 12 M⁻¹ s⁻¹. Moreover, the K obs / 1 in assay [7] is 90 M⁻¹ s⁻¹; in [4] it was 30 M⁻¹ s⁻¹. Moreover, the “K obs / 1” value in assay [6] is “inactive”.
`C[C@H](NC(=O)OCc1ccccc1)C(=O)NC(c1ccc(C(N)N)cc1)P(=O)(Oc1ccccc1)Oc1ccccc1` (some centres undefined) had a kobs/[I] (second-order inactivation rate constant) in assay [1] of 1670 M⁻¹ s⁻¹. Further, the values for the K obs / 1 in [7] and in assay [4] were 1270 M⁻¹ s⁻¹ and 1850 M⁻¹ s⁻¹, respectively. The kobs/[I] (second-order inhibition rate constant) in [8] amounted to 0.8 M⁻¹ s⁻¹. The “K obs / 1” value in assay [3] is “inactive”.
Turning to `N=C(N)c1ccc(C(NC(=O)[C@H](CCCCN)NC(=O)OCc2ccccc2)P(=O)(Oc2ccccc2)Oc2ccccc2)cc1` (some centres undefined), the results for the kobs/[I] (second-order inactivation rate constant) in assay [1] and in assay [9] were 30 M⁻¹ s⁻¹ and 1 M⁻¹ s⁻¹, respectively. Besides, the K obs / 1 in [7] was 15 M⁻¹ s⁻¹; in assay [4], 30 M⁻¹ s⁻¹. Besides, in assay [6], the “K obs / 1” value is “inactive”.
